Test results published in ChEMBL document CHEMBL5500387, “Design, synthesis of combretastatin A-4 piperazine derivatives as potential antitumor agents by inhibiting tubulin polymerization and inducing autophagy in HCT116 cells” (Eur J Med Chem, 2024).

How the values were obtained:
HCT-116 = experiment: Cytotoxicity against human HCT-116 cells assessed as inhibition of cell proliferation measured after 72 hrs by CCK-8 assay; type: functional, cell-based; settings: HCT-116, 72 h
In short: (§1)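 Cells seeded at 2×10^3 per well and grown overnight in 10% FBS medium: HCT116 in McCoy's 5A, A549 and AGS in F-12K, SK-MES-1 in DMEM. Compounds added at varied concentrations with 0.1% DMSO control, 72 h at 37 °C. 10% CCK-8 for 2 h, then A450 read. Survival = (As−Ab)/(Ac−Ab)×100%. IC50 from curve fitting.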

[1] = Octanol-water partition coefficient, log P of the compound at pH 7.4 at 4 mg measured after 24 hrs by liquid chromatography; type: physicochemical
In short: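 4 mg of compound was dissolved in 1 mL water-saturated n-octanol and held 24 h at room temperature, then centrifuged. The supernatant was mixed with an equal volume of octanol-saturated water, stood 24 h, centrifuged and the phases separated. Phase concentrations were measured by LC standard curves. log P = log(C_octanol/C_water). At least three independent runs.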

AGS = experiment: Cytotoxicity against human AGS cells assessed as inhibition of cell proliferation measured after 72 hrs by CCK-8 assay; type: functional, cell-based; in short: as §1
A549 = experiment: Cytotoxicity against human A549 cells assessed as inhibition of cell proliferation measured after 72 hrs by CCK-8 assay; type: functional, cell-based; settings: A549, 72 h; in short: as §1
SK-MES-1 = experiment: Cytotoxicity against human SK-MES-1 cells assessed as inhibition of cell proliferation measured after 72 hrs by CCK-8 assay; type: functional, cell-based; settings: SK-MES-1, 72 h; in short: as §1
[2] = Cytotoxicity against human NCM460 cells assessed as inhibition of cell proliferation measured after 72 hrs by CCK-8 assay; type: toxicity, cell-based
In short: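 NCM460 normal colonic epithelial cells seeded at 2×10^3 cells/well and grown overnight in RPMI-1640 with 10% FBS. Compounds added at a range of concentrations, 0.1% DMSO as negative control, 72 h at 37 °C. Read-out by CCK-8 (10%, 2 h) at 450 nm. Survival = (As−Ab)/(Ac−Ab)×100%; IC50 taken as concentration giving 50% inhibition of proliferation.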

| SMILES | IC50 (HCT-116) | further results |
| --- | --- | --- |
| COc1ccc(/C=C(/C(=O)N2CCN(c3cccc(C)c3)CC2)c2cc(OC)c(OC)c(OC)c2)cc1O | 1.77 µM | – |
| COc1ccc(/C=C(/C(=O)N2CCN(c3ccccc3Cl)CC2)c2cc(OC)c(OC)c(OC)c2)cc1O | 1.83 µM | – |
| COc1ccc(/C=C(/C(=O)N2CCN(c3ccc(C)cc3)CC2)c2cc(OC)c(OC)c(OC)c2)cc1O[C@H]1O[C@H](CO)[C@@H](O)[C@H](O)[C@@H]1O | – | logD at 24 h [1]: -0.638 |
| COc1ccc(/C=C(/C(=O)N2CCCC2)c2cc(OC)c(OC)c(OC)c2)cc1O | 2.48 µM | – |
| COc1ccc(/C=C(/C(=O)N2CCN(c3ccc(Br)cc3)CC2)c2cc(OC)c(OC)c(OC)c2)cc1O | 0.716 µM | IC50 (AGS): 1.35 µM; IC50 (A549): 0.547 µM; IC50 (SK-MES-1): 0.803 µM |
| COc1ccc(/C=C(/C(=O)N2CCN(Cc3ccc(C)cc3)CC2)c2cc(OC)c(OC)c(OC)c2)cc1O | 1.98 µM | – |
| COc1ccc(/C=C(/C(=O)N2CCN(c3ccc(F)cc3)CC2)c2cc(OC)c(OC)c(OC)c2)cc1O | 0.253 µM | IC50 (AGS): 0.531 µM; IC50 (A549): 0.27 µM; IC50 (SK-MES-1): 0.385 µM |
| COc1cccc(N2CCN(C(=O)/C(=C/c3ccc(OC)c(O)c3)c3cc(OC)c(OC)c(OC)c3)CC2)c1 | 1.86 µM | – |
| COc1ccc(/C=C(/C(=O)N2CCN(c3ccccc3C)CC2)c2cc(OC)c(OC)c(OC)c2)cc1O | 1.58 µM | – |
| COc1ccc(/C=C(/C(=O)N2CCN(c3ccc(C)cc3)CC2)c2cc(OC)c(OC)c(OC)c2)cc1O[C@H]1O[C@@H](CO)[C@H](O)[C@@H](O)[C@@H]1O | – | logD at 24 h [1]: -0.538 |
| COc1ccc(/C=C(/C(=O)N2CCN(c3ccc(C)cc3)CC2)c2cc(OC)c(OC)c(OC)c2)cc1O[C@H]1O[C@@H](CO)[C@@H](O)[C@@H](O)[C@@H]1O | – | logD at 24 h [1]: -0.432 |
| COc1ccc(/C=C(/C(=O)N2CCN(c3ccc([N+](=O)[O-])cc3)CC2)c2cc(OC)c(OC)c(OC)c2)cc1O | 2.77 µM | – |
| COc1ccc(/C=C(/C(=O)N2CCN(c3ccccc3F)CC2)c2cc(OC)c(OC)c(OC)c2)cc1O | 1.38 µM | – |
| COc1ccc(/C=C(/C(=O)N2CCN(c3ccc(C)cc3)CC2)c2cc(OC)c(OC)c(OC)c2)cc1O[C@H]1O[C@@H](CO)[C@H](O[C@@H]2O[C@H](CO)[C@H](O)[C@H](O)[C@H]2O)[C@@H](O)[C@@H]1O | – | logD at 24 h [1]: -0.824 |
| COc1ccc(/C=C(/C(=O)N2CCN(Cc3ccc(F)cc3)CC2)c2cc(OC)c(OC)c(OC)c2)cc1O | 2.1 µM | – |
| COc1ccc(/C=C(/C(=O)N2CCNCC2)c2cc(OC)c(OC)c(OC)c2)cc1O | 0.735 µM | – |
| COc1ccc(N2CCN(C(=O)/C(=C/c3ccc(OC)c(O)c3)c3cc(OC)c(OC)c(OC)c3)CC2)cc1 | 0.941 µM | IC50 (AGS): 0.882 µM; IC50 (A549): 0.657 µM; IC50 (SK-MES-1): 0.605 µM |
| COc1ccc(/C=C(/C(=O)N2CCS(=O)(=O)CC2)c2cc(OC)c(OC)c(OC)c2)cc1O | 1.99 µM | – |
| COc1ccc(/C=C(/C(=O)N2CCOCC2)c2cc(OC)c(OC)c(OC)c2)cc1O | 0.926 µM | – |
| COc1ccc(/C=C(/C(=O)N2CCN(Cc3ccccc3C)CC2)c2cc(OC)c(OC)c(OC)c2)cc1O | 2.85 µM | – |
| COc1ccc(/C=C(/C(=O)N2CCN(Cc3cccc(C)c3)CC2)c2cc(OC)c(OC)c(OC)c2)cc1O | 3.64 µM | – |
| COc1ccc(/C=C(/C(=O)N2CCN(Cc3ccc(Cl)cc3)CC2)c2cc(OC)c(OC)c(OC)c2)cc1O | 2.69 µM | – |
| COc1ccc(/C=C\c2cc(OC)c(OC)c(OC)c2)cc1O [COMBRETASTATIN A4] | – | IC50 (AGS): 0.074 µM; IC50 at 72 h [2]: 0.011 µM; IC50 (SK-MES-1): 0.007 µM; logD at 24 h [1]: 2.14 |
| COc1ccc(/C=C(/C(=O)N2CCN(c3ccc(Cl)cc3)CC2)c2cc(OC)c(OC)c(OC)c2)cc1O | 0.593 µM | IC50 (AGS): 1.11 µM; IC50 (A549): 0.366 µM; IC50 (SK-MES-1): 0.753 µM |
| COc1ccc(/C=C(/C(=O)N2CCN(c3ccc(C#N)cc3)CC2)c2cc(OC)c(OC)c(OC)c2)cc1O | 3.35 µM | – |
| COc1ccc(/C=C(/C(=O)N2CCSCC2)c2cc(OC)c(OC)c(OC)c2)cc1O | 1.15 µM | – |
